Measurements as given in ChEMBL document CHEMBL2163200, “Synthesis, biological evaluation, and structure-activity relationships of novel substituted N-phenyl ureidobenzenesulfonate derivatives blocking cell cycle progression in S-phase and inducing DNA double-strand breaks” (J Med Chem, 2012).
Activity calls are given as the source filed them. No cut-off for these calls is given here.

Assays:
M21 [1] = experiment: Cytotoxicity against human M21 cells after 48 hrs by SRB assay; assay type: functional, cell-based; conditions: M21, 48 h
Procedure, shortened: (§1)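 NCI sulforhodamine B protocol. Cells were grown in high-glucose DMEM with 5% FBS and seeded per well at 4 × 10^3 (HT-29), 3.5 × 10^3 (M21) or 3 × 10^3 (MCF-7), then allowed 24 h to attach. Serial dilutions from 200 μM to 780 nM final were applied in DMSO <0.5% for 48 h. Cells were fixed with cold TCA (10% final) and stained with SRB, with absorbance read at 530–568 nm. Growth inhibition was computed against day-0 plates, giving the 50% inhibitory concentration. At least two experiments in triplicate, CV <10%.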

M21 [2] = experiment: Induction of DNA damage response in human M21 cells assessed as phosphorylation of H2AX into gammaH2AX at IC50 after 24 hrs by DAPI staining-based immunofluorescence assay; assay type: functional, cell-based
Procedure, shortened: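 M21 cells (1 × 10^5) on fibronectin-coated coverslips, grown 24 h, then exposed to agent for 24 h at 37 °C; 0.5% DMSO control. Fixed with 3.7% formaldehyde and permeabilized with 0.1% saponin/3% BSA. Probed with mouse anti-H2AX pS139 antibody for 2 h at room temperature. Nuclei counterstained with DAPI; nuclear γH2AX foci viewed by epifluorescence microscopy.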

Jurkat [3] = experiment: Cell cycle arrest in human Jurkat E6-1 cells assessed as accumulation at S phase at 6.6 uM after 24 hrs by FACS flow cytometry; assay type: functional
Procedure, shortened: (§2)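 Jurkat E6 T-lymphoblasts in RPMI 1640 with 10% FBS, 37 °C, 5% CO2. […] Chicken red blood cells were added as internal standard. Cells were fixed in ice-cold EtOH and stained with 1 μg/mL DAPI on ice for 1 h before flow cytometry of phase distribution. Vehicle control was 0.5% DMSO.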

Jurkat [4] = experiment: Cell cycle arrest in human Jurkat E6-1 cells assessed as accumulation at G2/M phase at 6.6 uM after 24 hrs by FACS flow cytometry; assay type: functional
Procedure, shortened: (§3)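 Jurkat E6 cells grown in RPMI 1640 with 10% FBS at 37 °C, 5% CO2. Compounds were serially diluted in medium starting 50% above the M21 IC50. 4.0 × 10^5 cells were exposed for 24 h, then washed and spiked with chicken red blood cells as internal standard. Cells were fixed in ice-cold ethanol, stained with 1 μg/mL DAPI on ice for 1 h, and phase distribution was read by flow cytometry. The control was 0.5% DMSO.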

Jurkat [5] = experiment: Cell cycle arrest in human Jurkat E6-1 cells assessed as accumulation at G0/G1 phase at 6.6 uM after 24 hrs by FACS flow cytometry; assay type: functional
Procedure, shortened: (§4)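 Jurkat E6 cells cultured in RPMI 1640 with 10% FBS at 37 °C, 5% CO2. Compounds serially diluted in medium, starting 50% above the M21 IC50. 4.0 × 10^5 cells were exposed for 24 h. Cells were washed with PBS, chicken red blood cells added as internal standard, and fixed in ice-cold EtOH. After 1 h on ice in PBS with 1 μg/mL DAPI, phase distribution was read by flow cytometry. DMSO-treated cells served as control.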

MCF7 = experiment: Cytotoxicity against human MCF7 cells after 48 hrs by SRB assay; assay type: functional, cell-based; conditions: MCF7, 48 h; procedure, shortened: as §1
[6] = Toxicity in fertilized chicken embryo assessed as mortality rate at 30 ug per egg, iv administered on day 11 measured on day 17 by CAM assay; assay type: organism-based, Gallus gallus; conditions: in vivo, read-out: Activity
Procedure, shortened: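 Fertilized chicken eggs grafted on the CAM with HT-1080 cells (3.5 × 105/egg) received a 100 μL intravenous injection under the CAM on day 11. The drug was diluted in Cremophor EL/99% ethanol/PBS (1/1/14 v/v). Groups held 10–12 eggs and were incubated until day 17, when dead embryos and signs of toxicity were counted per group.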

HT-29 = experiment: Cytotoxicity against human HT-29 cells after 48 hrs by SRB assay; assay type: functional, cell-based; conditions: HT-29, 48 h; procedure, shortened: as §1
Jurkat [7] = experiment: Cell cycle arrest in human Jurkat E6-1 cells assessed as accumulation at G0/G1 phase at 0.84 uM after 24 hrs by FACS flow cytometry; assay type: functional; procedure, shortened: as §4
HT-1080 = experiment: Antitumor activity against human HT1080 cells xenografted in chicken chorioallantoic membrane assessed as inhibition of tumor growth at 30 ug per egg, iv administered on day 11 measured on day 17 by CAM assay; assay type: functional
Procedure, shortened: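 HT-1080 fibrosarcoma cells (3.5 × 105/egg) were applied onto freshly exposed CAM of fertilized chicken eggs. On day 11, drug from a DMSO stock was diluted in Cremophor EL/99% ethanol/PBS (1/1/14 v/v) and 100 μL was injected into a vein under the CAM. Groups of 10–12 eggs were kept to day 17, embryos were euthanized at 4 °C for ≥4 h, and tumor wet weight was recorded.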

Jurkat [8] = experiment: Cell cycle arrest in human Jurkat E6-1 cells assessed as accumulation at G2/M phase at 0.84 uM after 24 hrs by FACS flow cytometry; assay type: functional; procedure, shortened: as §4
Jurkat [9] = experiment: Cell cycle arrest in human Jurkat E6-1 cells assessed as accumulation at S phase at 0.84 uM after 24 hrs by FACS flow cytometry; assay type: functional; procedure, shortened: as §3
Jurkat [10] = experiment: Cell cycle arrest in human Jurkat E6-1 cells assessed as accumulation at G0/G1 phase at 13 uM after 24 hrs by FACS flow cytometry; assay type: functional; procedure, shortened: as §4
Jurkat [11] = experiment: Cell cycle arrest in human Jurkat E6-1 cells assessed as accumulation at S phase at 13 uM after 24 hrs by FACS flow cytometry; assay type: functional; procedure, shortened: as §3
Jurkat [12] = experiment: Cell cycle arrest in human Jurkat E6-1 cells assessed as accumulation at G2/M phase at 13 uM after 24 hrs by FACS flow cytometry; assay type: functional; procedure, shortened: as §4
Jurkat [13] = experiment: Cell cycle arrest in human Jurkat E6-1 cells assessed as accumulation at S phase at 9.3 uM after 24 hrs by FACS flow cytometry; assay type: functional; procedure, shortened: as §2
Jurkat [14] = experiment: Cell cycle arrest in human Jurkat E6-1 cells assessed as accumulation at G0/G1 phase at 9.3 uM after 24 hrs by FACS flow cytometry; assay type: functional; procedure, shortened: as §4
Jurkat [15] = experiment: Cell cycle arrest in human Jurkat E6-1 cells assessed as accumulation at G2/M phase at 9.3 uM after 24 hrs by FACS flow cytometry; assay type: functional; procedure, shortened: as §3
Jurkat [16] = experiment: Cell cycle arrest in human Jurkat E6-1 cells assessed as accumulation at S phase at 63 uM after 24 hrs by FACS flow cytometry; assay type: functional; procedure, shortened: as §2
Jurkat [17] = experiment: Cell cycle arrest in human Jurkat E6-1 cells assessed as accumulation at G0/G1 phase at 63 uM after 24 hrs by FACS flow cytometry; assay type: functional; procedure, shortened: as §4
Jurkat [18] = experiment: Cell cycle arrest in human Jurkat E6-1 cells assessed as accumulation at G2/M phase at 63 uM after 24 hrs by FACS flow cytometry; assay type: functional; procedure, shortened: as §3
Jurkat [19] = experiment: Cell cycle arrest in human Jurkat E6-1 cells assessed as accumulation at S phase at 1.7 uM after 24 hrs by FACS flow cytometry; assay type: functional; procedure, shortened: as §3
Jurkat [20] = experiment: Cell cycle arrest in human Jurkat E6-1 cells assessed as accumulation at G0/G1 phase at 1.7 uM after 24 hrs by FACS flow cytometry; assay type: functional; procedure, shortened: as §4
Jurkat [21] = experiment: Cell cycle arrest in human Jurkat E6-1 cells assessed as accumulation at G2/M phase at 1.7 uM after 24 hrs by FACS flow cytometry; assay type: functional; procedure, shortened: as §4

Structure (SMILES)	IC50 (M21 [1]) [µM]	Activity (M21 [2])	IC50 (MCF7) [µM]	IC50 (HT-29) [µM]	TGI (HT-1080) [%]	further results
CCCc1ccccc1OS(=O)(=O)c1ccc(NC(=O)NCCCCl)cc1	13	Active	15			Activity (Jurkat [3]): 67%; Activity (Jurkat [4]): 8%; Activity (Jurkat [5]): 25%
O=C(NCCCl)Nc1ccc(S(=O)(=O)Oc2ccc(O)cc2)cc1	1.2		1.3	1.5	69	mortality at 6 days [6]: 15%; Activity (Jurkat [7]): 27%; Activity (Jurkat [8]): 20%; Activity (Jurkat [9]): 53%
CCCc1ccccc1OS(=O)(=O)c1cccc(NC(=O)NCCCl)c1	17			15		Activity (Jurkat [10]): 47%; Activity (Jurkat [11]): 36%; Activity (Jurkat [12]): 17%
CCc1ccccc1OS(=O)(=O)c1ccc(NC(=O)NCCCl)cc1	13	Active	19	17	49	Activity (Jurkat [13]): 77%; Activity (Jurkat [14]): 6%; Activity (Jurkat [15]): 17%
Cc1ccccc1NS(=O)(=O)c1cccc(NC(=O)NCCCl)c1	91		86	71		Activity (Jurkat [16]): 45%; Activity (Jurkat [17]): 41%; Activity (Jurkat [18]): 14%
CCCc1ccccc1OS(=O)(=O)c1ccc(NC(=O)NCCCl)cc1	2.1	Active	3.6	2.5	49	Activity (Jurkat [19]): 73%; Activity (Jurkat [20]): 16%; Activity (Jurkat [21]): 11%
